Source: PubChem BioAssay
Most compounds without a hit are left out; they make up all but 11% or so of the library.
S1P3 ag: human S1P3 receptor agonists, primary screen, cell-based, primary and confirmation, NFAT-BLA reporter. S1P3 NFAT-BLA reporter cells, agonism, FRET ratio; relative to 1 µM S1P, basal subtracted. activation, % at 4.5 µM. 60,000 tested, 0.1% active;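 active = activation above the screen-wide mean plus 3 SD, cut at about 4.5% in these data, passing the limit was not always enough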
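Assay system: stable CHO line with human S1P3, Gα16, NFAT-BLA reporter; Detection: FRET β-lactamase substrate fluorescence, excitation 405 nm, 460/535 nm emission ratio, background-subtracted; Read-out: percent activation versus median 1 µM S1P response, basal-subtracted, per plate; Incubation: cells plated overnight, compound 4 h 37 °C, substrate 2 h RT.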
S1P1 ag-PAM: S1P1 agonists and agonism potentiators, primary screen, cell-based, primary and confirmation screens, CRE-bla reporter; Sphingosine 1-phosphate receptor 1 (Homo sapiens), P21453; 56,000 tested, 0.57% active; activation, % at 9.5 µM; AID 449, 2006; S1P1 CRE-bla cells, forskolin, beta-lactamase FRET, potentiator mode; S1P1 agonist co-added at EC20, 2 nM; 100% = saturating reference agonist, 0% = basal;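 active = activation above a cutoff set at the mean activation of all tested compounds plus 3 SD, cut at about 54% in these data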;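 also: forskolin at 4 µM as EC80 and the EC20 agonist is SEW2871; 100% = SEW2871 at its EC100 plus forskolin at EC80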
M1 antag: antagonists of rat M1 muscarinic receptor; Muscarinic acetylcholine receptor M1 (Rattus norvegicus), P08482; CHO-M1 cells, Fluo-4 calcium, ACh EC80 antagonist mode; hits give low values; B-score at 10 µM; 64,000 tested, 3.4% active; AID 628, 2007;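 active = calcium fluorescence response, raw or row-and-column corrected B-score, differing from the plate sample mean either way at a set confidence level, mostly lower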
D1 mod: D1 CRE-luciferase signal change, two-sided – cell-based, HEK293 D1, dopamine EC30, D1 allosteric modulator project, primary screen; dopamine EC30 potentiation; actives deviate in either direction; 58,000 tested, 5.9% active; AID 641, 2007; D(1A) dopamine receptor (Homo sapiens), P21728; B-score at 10 µM;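 active = luminescence count or its row- and column-corrected plate score outside the 99.7% band of the plate's sample wells, on either side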
Target sequence (P21728 whole entry, looked up): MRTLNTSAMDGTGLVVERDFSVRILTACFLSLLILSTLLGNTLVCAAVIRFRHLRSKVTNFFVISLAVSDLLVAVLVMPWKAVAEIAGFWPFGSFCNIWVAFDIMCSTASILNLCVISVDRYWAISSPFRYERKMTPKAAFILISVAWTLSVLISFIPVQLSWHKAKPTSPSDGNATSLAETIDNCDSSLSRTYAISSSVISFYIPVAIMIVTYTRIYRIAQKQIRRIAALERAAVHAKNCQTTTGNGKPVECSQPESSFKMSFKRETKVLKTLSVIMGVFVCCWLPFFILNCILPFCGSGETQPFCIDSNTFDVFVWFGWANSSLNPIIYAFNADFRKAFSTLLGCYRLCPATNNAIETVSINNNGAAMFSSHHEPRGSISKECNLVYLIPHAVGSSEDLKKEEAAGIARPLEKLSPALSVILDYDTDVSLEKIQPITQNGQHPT
M1 agonist: M1 muscarinic receptor agonists, primary screen, CHO-M1 cells, Fluo-4 calcium, agonist mode; Muscarinic acetylcholine receptor M1; Fluo-4 calcium fluorescence; hits give high values; B-score at 10 µM; 64,000 tested, 3% active;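 active = fluorescence rise, raw or as B-score row- and column-corrected plate score, outside the 99.7% band of its plate's samples, either direction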
Numbers without * were called inactive; · = no result given.

SMILES	S1P3 ag	S1P1 ag-PAM	M1 antag	D1 mod	M1 agonist
CCNc1nc(NCC)nc(OCCNS(=O)(=O)c2cc(C)ccc2C)n1	·	·	-1.71	-0.834	-1.36
CCCN1C2CCCC1CC(NC(=O)c1ccc(F)cc1)C2 (centres undefined)	0.7	4.9	-0.596	-2.17*	0.28
COC(=O)c1sc2nc(-c3ccco3)ccc2c1N	1.3	-10.6	1.02	-3.19*	-0.332
Cc1onc(-c2c(F)cccc2Cl)c1C(=O)NCc1ccccn1	-1.8	-23.6	0.523	-4.17*	-0.513
CCOC(=O)c1cccc(NC(=O)c2cc3sccc3n2C)c1	-0.4	24.2	0.00543	-0.79	2.84
Cn1c(-c2ccc(F)cc2)cnc1NCc1ccccc1	-0.9	-10.3	-0.79	-3.36*	0.157
Cc1cc(C)c(C)c(OCCOCCN2CCOCC2)c1	-1.2	-22.2	-0.252	-0.436	1.2
C/C=C/c1ccc(Oc2nnnn2-c2ccc(C(N)=O)cc2)c(OC)c1	-1.1	18.9	-0.129	-6.5*	-0.784
CC1Cc2ccccc2N1c1ncnc2nc[nH]c12 (centres undefined)	-0.5	93.3*	0.245	1.46	0.364
CCOC(=O)c1sc2nc(NC(=O)C3CC3)sc2c1C	0.7	-13.4	1.28	0.763	1.86
Fc1cccc(-c2cc3nc4c(c(N5CCN(c6cnccn6)CC5)n3n2)CCCC4)c1	-0.8	-9.4	0.00261	0.299	13.9*
O=C(CSc1ncccn1)Nc1ccccc1	-1.6	-4.5	1.86*	·	1.2
COc1ccc(S(=O)(=O)Nc2ccc3c(c2)OCCO3)cc1Cl	-1.0	18.0	-0.503	-2.01	0.377
COC(=O)c1cccc(S(=O)(=O)N2CCN(c3nc4ccccc4s3)CC2)c1	-1.6	4.5	0.642	-2.77*	0.787
Nn1c(SCC(=O)NC2CCCc3ccccc32)nnc1-c1cccs1 (centres undefined)	-0.1	-7.6	0.0846	-0.258	-1.85
COC(=O)c1ccccc1NC(=O)CN(c1ccccc1)S(=O)(=O)N(C)C	-0.6	10.0	1.92*	0.0176	1.56
COc1ccc(N=c2oc3c(OC)cccc3cc2C(=O)NCc2ccco2)c(OC)c1	-0.7	-9.3	-0.0205	-0.83	-0.37
CCCn1c(CN2CCN(c3cccc(Cl)c3)CC2)nc2c1c(=O)n(C)c(=O)n2C	-0.9	134.8*	-2.49*	-2.83	10.6*
Cc1cc(C)cc(NC(=O)CSc2nnc(-c3ccccc3Br)o2)c1	-0.2	5.5	0.463	-0.213	-0.559
CCOc1cccc(C(=O)Nc2nnc(-c3ccco3)s2)c1	-1.0	·	0.769	-3.66*	-0.275
Cc1cc(C)n(-c2nc(NCCO)c3c4c(sc3n2)CCCC4)n1	27.9*	-68.5	0.0613	0.0259	-0.962
COc1cccc2sc(Nc3nc(-c4ccccn4)cs3)nc12	-2.3	72.0*	-0.244	-1.79	0.597
CN1CCN(S(=O)(=O)c2ccc(-c3ccc(Cl)cc3)cc2)CC1	-0.5	-10.8	0.817	-4.9*	-0.051
Cn1c(C(=O)N2CCCC(C(=O)NCCCc3ccccc3)C2)cc2sccc21 (centres undefined)	-0.8	-1.2	-2.32	0.0409	-0.42
CCCCCn1c(N2CCN(c3cccc(Cl)c3)CC2)nc2c1c(=O)[nH]c(=O)n2C	-1.3	5.6	-0.623	4.94*	-0.0388
SMILES	S1P3 ag	S1P1 ag-PAM	M1 antag	D1 mod	M1 agonist
COc1ccc(OC)c(C2C(C(=O)Nc3cccnc3)=C(C)NC3=C2C(=O)CCC3)c1 (centres undefined)	0.2	19.0	0.243	-1.09	-0.00641
COc1ccc(N(CC(=O)NCc2cccnc2)S(=O)(=O)c2c(C)nn(C)c2C)cc1	0.5	8.5	1.18	0.246	-0.965
C=CCn1c(=N)n(CC(O)COc2ccccc2OC)c2ccccc21 (centres undefined)	0.5	-18.1	-1.14	-5.36*	-0.035
O=C1COc2ccc3ccccc3c2CN1	·	·	0.66	0.113	0.377
Cc1cc(NCCCn2ccnc2)n2ncc(-c3ccccc3)c2n1	0.1	5.5	-0.395	-6.44*	-0.0428
O=C(O)C1C2C=CC(C2)C1C(=O)OC1CC2CCC1C2 (centres undefined)	-1.6	-11.9	-0.135	-4.88*	-1.06
Cc1ccccc1-c1c(C)oc2cc(O)ccc2c1=O	-0.8	·	0.101	-1.01	-0.0885
Cn1c(=O)cc(NCc2ccccc2)[nH]c1=O	-2.7	-1.6	-0.165	·	-0.624
CCSc1nnc(-c2ccc(Cl)cc2Cl)o1	0.1	·	1.97*	0.39	0.0702
O=C(Nc1ccc(Cl)cc1)N1CCC(c2nc(-c3ccc(F)cc3)no2)CC1	-0.9	57.1*	0.172	-0.956	-0.601
O=C(Nc1nc2ccccc2[nH]1)c1ccc(F)cc1	-1.3	0.9	-0.0192	-6.41*	0.0377
c1ccc(/N=C2\N=C(Nc3ccccn3)c3ccccc32)nc1	-0.8	-35.1	·	14.4*	·
COc1ccc(C2CC(c3ccccc3)Nc3nc(N)nn32)cc1 (centres undefined)	-3.8	-4.3	-0.00468	·	0.679
COC(=O)NCCOC(=O)N(O)c1ccc(Br)cc1	-1.0	7.5	·	·	·
Cc1cccc2cc3c(NC(=O)c4ccccn4)nn(C)c3nc12	5.3*	-26.4	-0.169	0.197	0.0342
Cc1cccc(-n2ncc3c(NC(C)C)ncnc32)c1	-0.9	4.2	-1.29	-3.57*	-0.015
COc1ccc2c(=O)c(-c3nc(C)cs3)coc2c1	0.6	4.3	0.906	-5.93*	1.09
CC(=O)Nc1ccc2oc(-c3ccccc3Br)nc2c1	-1.1	8.4	0.124	-2.83*	-0.0513
O=c1cc(O)nc(SCc2ccccc2)[nH]1	-0.3	·	0.176	0.347	-0.842
Cc1nc(NC2=NCN(CCc3ccccc3)CN2)nc2c(C)cccc12	-0.2	-8.0	-0.845	0.351	0.0347
COC(=O)c1sc(NC(=O)c2ccoc2C)nc1C	-0.5	-5.7	0.334	0.873	0.587
CCOC(=O)N1CCN(C(=O)c2ccc(NC(=O)c3ccc(C)cc3)cc2)CC1	-0.8	9.7	-0.168	-1.38	0
